From ChEMBL document CHEMBL4393661, “PRODRUGS FOR NITROREDUCTASE BASED CANCER THERAPY- 2: Novel amide/Ntr combinations targeting PC3 cancer cells” (Eur J Med Chem, 2019)

Experiments:
Putative nitroreductase [1] = target: T1, Putative nitroreductase (Staphylococcus saprophyticus subsp. saprophyticus (strain ATCC 15305 / DSM20229 / NCIMB 8711 / NCTC 7292 / S-41), UniProt Q4A0P1); experiment: Substrate activity at Staphylococcus saprophyticus nitroreductase expressed in Escherichia coli assessed as retention time in the presence of NADPH at 150 uM by HPLC analysis (0 to 5 mins at 20% ACN, 25 to 35 min at 80% ACN, 40 to 45 min at 20% ACN); type: ADME
T1 sequence (Q4A0P1 whole entry): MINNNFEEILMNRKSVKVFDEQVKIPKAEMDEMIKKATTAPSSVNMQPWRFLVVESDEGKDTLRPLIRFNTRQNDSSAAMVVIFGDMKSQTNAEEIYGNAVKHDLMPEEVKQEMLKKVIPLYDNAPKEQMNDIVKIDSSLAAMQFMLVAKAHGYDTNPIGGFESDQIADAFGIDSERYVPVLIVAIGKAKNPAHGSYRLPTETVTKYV

Putative nitroreductase [2] = target: T1, Putative nitroreductase; experiment: Prodrug conversion assessed as Staphylococcus saprophyticus nitroreductase mediated P4 metabolite formation in presence of FDH cofactor regeneration system at 100 uM by HPLC analysis; type: ADME; details: isolated protein
Procedure, shortened: (§1)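 This was a coupled regeneration reaction: 100 µM substrate in Tris/Cl pH 7.5 with 5–15% DMSO, plus 100 µM NADH, 10 µM NAD+, 0.1 mg/mL BSA, 200 µM sodium formate, 30 µg/mL Ssap-NtrB and 30 µg/mL Candida methylica FDH, at 25 °C. Aliquots were taken over time, quenched 1:1 with cold acetonitrile and analysed by C18 HPLC using program II (20→80→20% ACN). Peak areas were read at 254 and 340 nm.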

Putative nitroreductase [3] = target: T1, Putative nitroreductase; experiment: Prodrug conversion assessed as Staphylococcus saprophyticus nitroreductase mediated P2 metabolite formation in presence of FDH cofactor regeneration system at 100 uM by HPLC analysis; type: ADME; details: isolated protein; procedure, shortened: as §1
[4] = target: T2, Staphylococcus saprophyticus nitroreductase (Staphylococcus saprophyticus subsp. saprophyticus (strain ATCC 15305 / DSM20229 / NCIMB 8711 / NCTC 7292 / S-41), UniProt Q4A0P1); experiment: Substrate activity at Staphylococcus saprophyticus nitroreductase expressed in Escherichia coli assessed as half life in the presence of NADPH at 150 uM by HPLC analysis (0 to 5 mins at 20% ACN, 25 to 35 min at 80% ACN, 40 to 45 min at 20% ACN); type: ADME
T2 sequence (Q4A0P1 whole entry): T1 sequence (Q4A0P1 whole entry)

[5] = Cytotoxicity against human HUVEC cells assessed as cell viability at 9 to 150 uM measured after 48 hrs by MTT assay relative to control; type: cell-based; details: read-out: Activity
Procedure, shortened: (§2)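 Hep3B and HUVEC cells were grown in high-glucose medium with 10% heat-inactivated FBS and 2 mM glutamine at 37 °C in 5% CO2. Cells were seeded at 5x10^4 per well and left 24 h to attach. They were then exposed for 48 h to 150, 75, 39, 19 and 9 µM, with 1% DMSO as vehicle control. Viability was read by MTT at 550 nm as (OD sample/OD control)×100.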

[6] = Cytotoxicity against human Hep3B cells assessed as cell viability at 9 to 150 uM measured after 48 hrs by MTT assay relative to control; type: cell-based, Hep 3B2; details: read-out: Activity; procedure, shortened: as §2
Putative nitroreductase [7] = target: T1, Putative nitroreductase; experiment: Prodrug conversion assessed as Staphylococcus saprophyticus nitroreductase mediated P1 metabolite formation in presence of FDH cofactor regeneration system at 100 uM by HPLC analysis; type: ADME; details: isolated protein; procedure, shortened: as §1
[8] = Cytotoxicity against human PC3 cells assessed as cell viability at 9 to 150 uM measured after 48 hrs by MTT assay relative to control; type: cell-based, PC-3; details: read-out: Activity
Procedure, shortened: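 They were treated for 48 h at 9, 18, 39, 78 and 150 µM, with 1% DMSO as vehicle control. Viability was read by MTT at 550 nm.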

Putative nitroreductase [9] = target: T1, Putative nitroreductase; experiment: Prodrug conversion assessed as Staphylococcus saprophyticus nitroreductase mediated P3 metabolite formation in presence of FDH cofactor regeneration system at 100 uM by HPLC analysis; type: ADME; details: isolated protein; procedure, shortened: as §1
Putative nitroreductase [10] = target: T1, Putative nitroreductase; experiment: Substrate activity at Staphylococcus saprophyticus nitroreductase expressed in Escherichia coli assessed as retention time […] at 150 uM by HPLC analysis (0 to 5 mins at 20 % ACN, 15 to 22 min at 80% ACN, 27-32 AT 20% ACN); type: ADME
Putative nitroreductase [11] = target: T1, Putative nitroreductase; experiment: Prodrug conversion assessed as Staphylococcus saprophyticus nitroreductase mediated P5 metabolite formation in presence of FDH cofactor regeneration system at 100 uM by HPLC analysis; type: ADME; details: isolated protein; procedure, shortened: as §1
[12] = target: T2, Staphylococcus saprophyticus nitroreductase; experiment: Substrate activity at Staphylococcus saprophyticus nitroreductase expressed in Escherichia coli assessed as half life […] at 150 uM by HPLC analysis (0 to 5 mins at 20 % ACN, 15 to 22 min at 80% ACN, 27-32 AT 20% ACN); type: ADME
PC-3 [13] = experiment: Cytotoxicity in human PC3 cells assessed as reduction in cell viability at 180 nM measured after 48 hrs by SRB assay; type: cell-based; details: pc-3, 48 h, 0.18 µM
Procedure, shortened: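 They were exposed for 48 h to prodrug alone at 180 nM final, without enzyme or NADH, with 25 mM Tris-HCl as vehicle control. Cells were fixed with 12.5% TCA for 1 h at 4 °C, stained with 0.4% SRB and read at 492 nm as % cell survival, in triplicate.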

[14] = target: T2, Staphylococcus saprophyticus nitroreductase; experiment: Substrate activity at Staphylococcus saprophyticus nitroreductase expressed in Escherichia coli assessed as half life […] at 100 uM by HPLC analysis (0 to 5 mins at 20% ACN, 25 to 35 min at 80% ACN, 40 to 45 min at 20% ACN); type: ADME
[15] = Solubility of the compound in 15% DMSO; type: physicochemical
Putative nitroreductase [16] = target: T1, Putative nitroreductase; experiment: (§3) Prodrug conversion assessed Staphylococcus saprophyticus nitroreductase expressed in Escherichia coli-mediated N,N'-(cyclohexane-1,4-diyl)bis(4-aminobenzamide) formation by measuring retention time of metabolite at 100 uM incubated for 15 mins in presence of FDH cofactor regeneration system by HPLC analysis; type: ADME; details: 0.25 h; procedure, shortened: as §1
Putative nitroreductase [17] = target: T1, Putative nitroreductase; experiment: Substrate activity at Staphylococcus saprophyticus nitroreductase expressed in Escherichia coli assessed as retention time […] at 100 uM by HPLC analysis (0 to 5 mins at 20 % ACN, 15 to 22 min at 80% ACN, 27-32 AT 20% ACN); type: ADME
Putative nitroreductase [18] = target: T1, Putative nitroreductase; experiment: Prodrug conversion assessed Staphylococcus saprophyticus nitroreductase expressed in Escherichia coli-mediated 4-amino-N-(4-(4-(hydroxyamino)benzamido)cyclohexyl)benzamide formation at 100 uM incubated for 15 mins by HPLC analysis; type: ADME; details: 0.25 h
Putative nitroreductase [19] = target: T1, Putative nitroreductase; experiment: Substrate activity at Staphylococcus saprophyticus nitroreductase expressed in Escherichia coli assessed as retention time in the presence of NADPH at 100 uM by HPLC analysis (0 to 5 mins at 20% ACN, 25 to 35 min at 80% ACN, 40 to 45 min at 20% ACN); type: ADME
Putative nitroreductase [20] = target: T1, Putative nitroreductase; experiment: as §3, with “N,N'-(cyclohexane-1,4-diyl)bis(4-(hydroxyamino)benzamide)” for “N,N'-(cyclohexane-1,4-diyl)bis(4-aminobenzamide)”, “time” for “time of metabolite”; type: ADME; details: 0.25 h; procedure, shortened: as §1
Putative nitroreductase [21] = target: T1, Putative nitroreductase; experiment: (§4) Prodrug conversion assessed Staphylococcus saprophyticus nitroreductase expressed in Escherichia coli-mediated N,N'-(cyclohexane-1,4-diyl)bis(4-aminobenzamide) formation by measuring retention time at 100 uM incubated for 15 mins in presence of FDH cofactor regeneration system by HPLC analysis; type: ADME; details: 0.25 h; procedure, shortened: as §1
Putative nitroreductase [22] = target: T1, Putative nitroreductase; experiment: Prodrug conversion assessed Staphylococcus saprophyticus nitroreductase expressed in Escherichia coli-mediated 4-(hydroxyamino)-N-(4-(4-nitrobenzamido)cyclohexyl)benzamide formation at 100 uM incubated for 15 mins by HPLC analysis; type: ADME; details: 0.25 h
PC-3 [23] = experiment: Cytotoxicity against human PC3 cells assessed as reduction in cell viability measured after 48 hrs in presence of Staphylococcus saprophyticus nitroreductase and NADH by SRB assay; type: cell-based; details: PC-3, 48 h
Procedure, shortened: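 Prodrug at 180, 18 or 1.8 nM was premixed with Ssap-NtrB (31 µg/mL final) and NADH (600 µM final; 900 µM for CB1954) in 25 mM Tris-HCl pH 7.5, then added for 48 h under aerobic conditions. Cells were fixed with 12.5% TCA, stained with SRB and read at 492 nm, in triplicate.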

Putative nitroreductase [24] = target: T1, Putative nitroreductase; experiment: Prodrug conversion assessed Staphylococcus saprophyticus nitroreductase expressed in Escherichia coli-mediated N,N'-(cyclohexane-1,4-diyl)bis(4-(hydroxyamino)benzamide) formation at 100 uM incubated for 15 mins by HPLC analysis; type: ADME; details: 0.25 h
Putative nitroreductase [25] = target: T1, Putative nitroreductase; experiment: Prodrug conversion assessed Staphylococcus saprophyticus nitroreductase expressed in Escherichia coli-mediated N,N'-(cyclohexane-1,4-diyl)bis(4-aminobenzamide) formation at 100 uM incubated for 15 mins by HPLC analysis; type: ADME; details: 0.25 h
Putative nitroreductase [26] = target: T1, Putative nitroreductase; experiment: as §4, with “4-amino-N-(4-(4-(hydroxyamino)benzamido)cyclohexyl)benzamide” for “N,N'-(cyclohexane-1,4-diyl)bis(4-aminobenzamide)”; type: ADME; details: 0.25 h; procedure, shortened: as §1
Putative nitroreductase [27] = target: T1, Putative nitroreductase; experiment: Prodrug conversion assessed Staphylococcus saprophyticus nitroreductase expressed in Escherichia coli-mediated PP (4-(hydroxyamino)phenyl)(piperidin-1-yl)methanone metabolite formation by measuring retention time of metabolite at 100 uM incubated for 15 mins by HPLC analysis; type: ADME; details: 0.25 h
Procedure, shortened: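 Recombinant Ssap-NtrB, Ni-column purified, was used at 2.5 µg/mL. Substrate at 100 µM was reacted with 200 µM NADH in 25 mM Tris/Cl pH 7.5 with 10% DMSO at 25 °C for 15 min. The reaction was stopped 1:1 with cold acetonitrile and run on C18 RP-HPLC at 1 mL/min with a 20–80% ACN gradient. Peaks were detected at 254 and 340 nm.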

Putative nitroreductase [28] = target: T1, Putative nitroreductase; experiment: Prodrug conversion assessed Staphylococcus saprophyticus nitroreductase expressed in Escherichia coli-mediated (4-aminophenyl)(piperidin-1-yl)methanone metabolite formation by measuring retention time in presence of FDH cofactor regeneration system at 100 uM by HPLC analysis; type: ADME; procedure, shortened: as §1
Putative nitroreductase [29] = target: T1, Putative nitroreductase; experiment: Prodrug conversion assessed Staphylococcus saprophyticus nitroreductase expressed in Escherichia coli-mediated PP (4-(hydroxyamino)phenyl)(piperidin-1-yl)methanone metabolite formation by measuring retention time in presence of FDH cofactor regeneration system at 100 uM by HPLC analysis; type: ADME; procedure, shortened: as §1
[30] = target: T2, Staphylococcus saprophyticus nitroreductase; experiment: Substrate activity at Staphylococcus saprophyticus nitroreductase expressed in Escherichia coli assessed as half life […] at 100 uM by HPLC analysis (0 to 5 mins at 20 % ACN, 15 to 22 min at 80% ACN, 27-32 AT 20% ACN); type: ADME

Structure (SMILES)	viability at 48 h, up to 150 µM [5] [%]	viability at 48 h, up to 150 µM [6] [%]	viability at 48 h, up to 150 µM [8] [%]	Activity (PC-3 [13])	half-life at 100 µM [14] [min]	solubility [15]	Retention_time (Putative nitroreductase [17]) [min]	Retention_time (Putative nitroreductase [19]) [min]	IC50 (PC-3 [23]) [nM]	other results
CCN(C(C)=O)c1cc([N+](=O)[O-])cc([N+](=O)[O-])c1	> 80	51 to 80	> 80	–	–	–	–	–	–	Retention_time (Putative nitroreductase [1]): 16.85 min; Drug metabolism (Putative nitroreductase [2]): Metabolite_Detected; Drug metabolism (Putative nitroreductase [3]): Metabolite_Detected; half-life [4]: < 1.2 min; Drug metabolism (Putative nitroreductase [7]): Metabolite_Detected; Drug metabolism (Putative nitroreductase [9]): Metabolite_Detected; Retention_time (Putative nitroreductase [10]): 14.55 min; Drug metabolism (Putative nitroreductase [11]): Metabolite_Detected; half-life [12]: < 1.2 min
O=C(NC1CCC(NC(=O)c2ccc([N+](=O)[O-])cc2)CC1)c1ccc([N+](=O)[O-])cc1 (configuration not stated)	> 80	> 80	> 80	Non-Toxic	< 90	Soluble	19.96	19.2	1.79	Retention_time (Putative nitroreductase [16]): 13.48 min; Drug metabolism (Putative nitroreductase [18]): Metabolite_Notdetected; Retention_time (Putative nitroreductase [20]): 13.48 min; Retention_time (Putative nitroreductase [21]): 13.48 min; Drug metabolism (Putative nitroreductase [22]): Metabolite_Detected; Drug metabolism (Putative nitroreductase [24]): Metabolite_Notdetected; Drug metabolism (Putative nitroreductase [25]): Metabolite_Notdetected; Retention_time (Putative nitroreductase [26]): 13.48 min
O=C(c1ccc([N+](=O)[O-])cc1)N1CCCCC1	> 80	> 80	> 80	Non-Toxic	< 1.2	Soluble	18.22	17.81	1.81	Retention_time (Putative nitroreductase [27]): 15.99 min; Retention_time (Putative nitroreductase [28]): 22.3 min; Retention_time (Putative nitroreductase [29]): 14 min; half-life [30]: < 90 min
